The list is not random: actives were taken first. Their share in the collection is about 1.9%.
HCV NS3 hel inh: blocks Hepatitis C virus NS3 helicase unwinding; inhibition, % at 10.9 µM; NS3 helicase DNA unwinding, Cy5 molecular beacon fluorescence; 0.56% of 290,000 active;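 active = inhibition above the mean of all tested compounds plus 3 SD, set per campaign, cut at about 35% in these data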
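System: HCV NS3 helicase fragment; control set: DMSO and thioflavine S; technique: Cy5 fluorescence at 0 and 60 min, beacon hairpin quenching; reagent: beacon DNA duplex substrate plus ATP; replicates: singlicate; schedule: 1 h reaction at 25 °C, ATP-initiated; medium: MOPS buffer pH 6.5 with MgCl2, DTT, Tween20, BSA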
PP5 inh: inhibitors of human protein phosphatase 5 (PP5); P53041; purified PP5c, OMFP substrate fluorescence; inhibition, % at 6.7 µM; 0.18% of 320,000 active; AID 1987;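 active = inhibition above the campaign's mean inhibition across all tested compounds plus 3 SD, cut at about 9.5% in these data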
Target sequence (P53041 whole entry, looked up): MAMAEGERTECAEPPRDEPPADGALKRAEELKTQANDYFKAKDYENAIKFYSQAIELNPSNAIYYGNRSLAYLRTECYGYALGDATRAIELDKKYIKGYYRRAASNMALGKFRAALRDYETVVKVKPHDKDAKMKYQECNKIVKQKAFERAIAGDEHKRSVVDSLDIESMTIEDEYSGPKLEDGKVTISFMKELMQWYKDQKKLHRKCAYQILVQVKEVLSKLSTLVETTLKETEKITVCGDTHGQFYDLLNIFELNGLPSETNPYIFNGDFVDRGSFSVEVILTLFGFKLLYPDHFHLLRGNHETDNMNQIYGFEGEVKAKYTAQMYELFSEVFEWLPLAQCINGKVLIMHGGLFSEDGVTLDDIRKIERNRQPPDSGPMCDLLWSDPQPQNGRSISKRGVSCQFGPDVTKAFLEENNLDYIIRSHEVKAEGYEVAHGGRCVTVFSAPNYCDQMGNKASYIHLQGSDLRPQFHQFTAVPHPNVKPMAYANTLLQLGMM
FID counter: counter-screen for HCV NS3 helicase inhibitors: DNA intercalator displacement. DNA fluorescent intercalator displacement, fluorescence. inhibition, % at 7.9 µM. 0.17% of 290,000 active; in the data active = inhibition above about 37%;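 also: higher means more ethidium bromide displaced from hairpin DNA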
HIF act: HIF pathway transcriptional activation; activation, % at 7.5 µM (by protocol); 0.32% of 300,000 active; U2OS HRE-luciferase reporter, luminescence; normalized: DMSO 0%, desferrioxamine 100%;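 active = mean activation of at least 10% of the iron chelator positive control signal, with at least half of replicates also reaching 10%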
PP1 counter: blocks human PP1-alpha phosphatase, a PP5 counter-screen. P62136. purified PP1alpha, OMFP fluorescence. inhibition, % at 6.7 µM. 0.9% of 320,000 active;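 active = inhibition above the mean inhibition of all tested compounds plus 3 SD, computed separately for each screening campaign, cut at about 15% in these data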
PP1 inh confirm: human PP1 phosphatase inhibition, confirmation. 52% of 1,900 active. shares compounds with PP1 counter. inhibition, % at 6.7 µM. AID 2358. purified PP1alpha, OMFP substrate fluorescence;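 active = mean PP1 inhibition above a set limit taken from the earlier primary screen, cut at about 15% in these data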
PP5 inh counter: PP5 phosphatase inhibition, counter-screen for PP1 inhibitors; shares compounds with PP1 counter; purified PP5c, OMFP fluorescence; inhibition, % at 6.7 µM; 4% of 1,900 active; AID 2360;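 active = mean PP5 inhibition over triplicate wells above about 9.5% taken from the earlier PP1 screen, limit read from the data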
Large screens that a line does not name were inactive (follow-up assays come after a bar, where shown).

Cc1ccc2[nH]c(=O)c(CN(Cc3ccco3)S(=O)(=O)c3c(C)ccc4nsnc34)cc2c1	none
CCOC(=O)c1c(N2C(=O)Nc3cc(Cl)c(Cl)cc3N2O)sc2c1CCCCC2	PP1 counter 19 (no result: HIF act) | PP1 inh confirm 17 | PP5 inh counter inactive
CCCCCCN(C(=O)CCCCCN1C(=O)NC(c2ccc(-c3ccccc3)cc2)C(C(=O)OCc2ccccc2)=C1C)C(C(=O)NCCCC)c1ccc(OCC(=O)OC)c(C(=O)OC)c1 (stereo not given)	PP1 counter 38 (no result: HCV NS3 hel inh, FID counter) | PP1 inh confirm 21 | PP5 inh counter inactive
COc1ccccc1Nc1nnc(SCC(=O)Nc2cc(C)on2)s1	PP1 counter 19 | PP1 inh confirm inactive | PP5 inh counter inactive
CCCCn1c(NC(=O)CC)c(C#N)c2nc3ccccc3nc21	none
C=C(C)CN(CC)c1nc(N)c2c(N)nc3c(c2c1C#N)CC(=O)N3C12CC3CC(CC(C3)C1)C2	PP1 counter 19.5 | PP1 inh confirm inactive | PP5 inh counter inactive
COc1ccccc1Sc1nc(-c2ccccn2)ncc1OC	PP1 counter 43.9 | PP1 inh confirm 45.8 | PP5 inh counter inactive
N#C/C(=C/c1ccc(Sc2nc3ccccc3[nH]2)o1)c1cccc(F)c1	none
Oc1c(CN2CCN(c3ccccc3)CC2)cc(Br)c2cccnc12	HIF act 39, PP1 counter 29 | PP1 inh confirm 32 | PP5 inh counter inactive
Cc1ccc(S(=O)(=O)N2CCOCC2)cc1NC(=O)CSc1nc2ccccc2c(=O)n1Cc1ccccc1	none
CN(C)C(CNC(=O)c1cccc(S(=O)(=O)NCc2ccccc2)c1)c1ccco1 (stereo not given)	none (no result: HCV NS3 hel inh, FID counter)
O=C(OCC1OC(n2ncc(=O)[nH]c2=O)C(OC(=O)c2ccccc2)C1OC(=O)c1ccccc1)c1ccccc1 (stereo not given)	PP1 counter 24 | PP1 inh confirm 22 | PP5 inh counter inactive
CCOc1cc(/C=N/N=C(N)N)ccc1OCc1ccc(Cl)cc1	PP1 counter 18.7 | PP1 inh confirm inactive | PP5 inh counter inactive
C#CCn1c(=NC(=O)c2ccc(S(=O)(=O)N3CCc4ccccc4C3)cc2)sc2cc(S(N)(=O)=O)ccc21	PP1 counter 25.8 | PP1 inh confirm 27.5 | PP5 inh counter inactive
COc1cc(O)ccc1C(=O)CCc1ccc(O)cc1	none
Cc1oc(-c2ccc(Cl)cc2)cc1-c1nn2c(-c3ccoc3C)nnc2s1	HCV NS3 hel inh 42, PP1 counter 24 | PP1 inh confirm 19 | PP5 inh counter inactive
CCNc1nc(-c2cc(C)n(Cc3ccco3)c2C)cs1	none
O=C(CCS(=O)(=O)c1ccccc1)Nc1nc(-c2ccccn2)cs1	PP1 counter 26.9 | PP1 inh confirm 36.7 | PP5 inh counter inactive
Cn1cc(CCNC(=O)C2CCC(=O)N(CCc3ccc(Cl)cc3)C2)cn1 (stereo not given)	none
Cc1ccc(Nc2c(-c3ccccn3)nc3ccc(C)cn23)cc1	HIF act 122.3, PP1 counter 71.1 | PP1 inh confirm 41.5 | PP5 inh counter inactive
COc1ccc(-n2c(C)nnc2SCC(=O)N2CCOCC2)cc1	none
O=C(Cc1ccc(S(=O)(=O)N2CCOCC2)s1)N(Cc1ccccc1)c1ccccc1	PP1 counter 58 (no result: HCV NS3 hel inh, FID counter) | PP1 inh confirm inactive | PP5 inh counter inactive
COC/C=C/C1=CC2=CC(=O)C(C)(OC(=O)c3cnc4ccccc4n3)C(=O)C2=CN1Cc1ccc(OC)cc1 (stereo not given)	PP1 counter 18.4 (no result: HCV NS3 hel inh, FID counter) | PP1 inh confirm inactive | PP5 inh counter 10.6
O=C(COC(=O)c1cccnc1Nc1cccc(C(F)(F)F)c1)NC1CCS(=O)(=O)C1 (stereo not given)	none
CCCCCCOc1ccc(/C(C)=N/NC2=NCCN2)cc1[N+](=O)[O-]	PP1 counter 20 | PP1 inh confirm inactive | PP5 inh counter inactive
CCOC(=O)C1CCCN(c2ccc(NC(=O)c3snc4c(=O)[nH]cnc34)cc2)C1 (stereo not given)	PP1 counter 23 | PP1 inh confirm 26 | PP5 inh counter inactive
Cc1cc(C)cc(NC(=S)NCCN(C2CCCCC2)C2CCCC2)c1	none
CC(=O)Nc1ccccc1OCC(=O)c1cc(C)n(Cc2cccs2)c1C	none
CCOc1cc(/C=N/N=C(/N)c2nonc2N)cc(Br)c1OCc1ccc(Cl)cc1	PP1 counter 17.9 | PP1 inh confirm inactive | PP5 inh counter inactive
Cc1cc(N=Cc2c(O)ccc3ccccc23)no1	none
Oc1c(C(Nc2ccccn2)c2cccnc2)cc(Cl)c2cccnc12 (stereo not given)	PP1 counter 22 | PP1 inh confirm 19 | PP5 inh counter inactive
O=C(Nc1ccc(-c2nc3ncccc3o2)cc1)c1ccc(Br)o1	PP1 counter 24.9 | PP1 inh confirm inactive | PP5 inh counter inactive
Cc1ccc2nc(N3C(=O)C(O)=C(C(=O)c4ccc(C)o4)C3c3ccc(O)cc3)sc2c1 (stereo not given)	PP1 counter 30 (no result: HCV NS3 hel inh, FID counter, HIF act) | PP1 inh confirm 21 | PP5 inh counter inactive
CC1(O)C(=O)C=C2C=C(c3ccc(C#N)cc3)OC=C2C1=O (stereo not given)	PP1 counter 35 (no result: HCV NS3 hel inh, FID counter) | PP1 inh confirm 21 | PP5 inh counter inactive
CCOC(=O)c1sc(N2C(=O)C(O)=C(C(=O)c3ccco3)C2c2ccco2)nc1C (stereo not given)	PP1 counter 18 | PP1 inh confirm inactive | PP5 inh counter inactive
COc1cc([N+](=O)[O-])cc(/C=N\NC(=O)C2COc3ccccc3O2)c1O (stereo not given)	PP1 counter 32 | PP1 inh confirm 26 | PP5 inh counter inactive
O=C(CC1c2ccccc2Oc2ccccc21)Nc1ccccc1C(F)(F)F	none
O=C1CC(c2ccccc2)=NN1c1nc(-c2ccccc2)cs1	PP1 counter 20.2 | PP1 inh confirm inactive | PP5 inh counter inactive
CCOc1ccc(NC(=O)Cn2cncc2-c2ccc([N+](=O)[O-])cc2)cc1	none
CCN(CC)S(=O)(=O)c1ccc(N2CCCC2)c(NC(=O)CN2C(=O)NC3(CCCC3)C2=O)c1	PP1 counter 21 (no result: HCV NS3 hel inh, FID counter) | PP1 inh confirm inactive | PP5 inh counter inactive
CCOC(=O)C1CCCN(c2ccc(NC(=O)c3snc4c(=O)[nH]c(C)nc34)cc2)C1 (stereo not given)	none
CCN1CCN(Cc2ccc(NC(=O)c3cc(NC(=O)c4cncc(-c5cccs5)c4)cc(OC)c3)cc2C(F)(F)F)CC1	PP1 counter 19 | PP1 inh confirm inactive | PP5 inh counter inactive
O=C(CCN1C(=O)/C(=C/c2ccccc2Cl)SC1=S)NC1C=CS(=O)(=O)C1 (stereo not given)	PP1 counter 24 | PP1 inh confirm 24 | PP5 inh counter inactive
CN(C)/C=N/C(=S)Nc1ccc(Cl)cc1Cl	none
N#Cc1c(N2CCCC(O)C2)nc(N)c2c(N)nc3c(c12)CC(=O)N3C12CC3CC(CC(C3)C1)C2 (stereo not given)	PP5 inh 13.6, PP1 counter 19.2 | PP1 inh confirm inactive | PP5 inh counter 56.7
O=C(c1ccco1)N1CCN(C(=O)C2CC(=O)N(c3ccc(Cl)cc3)C2)CC1 (stereo not given)	none
C=CCn1c(=NC(=O)c2ccc(S(=O)(=O)N3CCc4ccccc4C3)cc2)sc2cc(S(N)(=O)=O)ccc21	none
COc1cc(NC(=O)c2cc(S(=O)(=O)N3CCCCC3)c[nH]2)cc(OC)c1	PP1 counter 17.6 | PP1 inh confirm inactive | PP5 inh counter inactive
CCN(C(=O)C(C)N1C(=O)/C(=C/c2ccco2)SC1=S)C1CCS(=O)(=O)C1 (stereo not given)	none
O=C(Nc1nc(-c2ccccn2)cs1)C1CC1	none
